KCC2 mod = modulators of human KCC2 chloride dependent transport; Q9H2X9; KCC2 cells, thallium flux FluoZin-2 fluorescence; B-score of Tl+ flux slope (higher = more flux/activation; lower = inhibition) at 10 µM; 190,000 compounds, 2.2% hits; AID 1456;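 active = thallium flux slope and its plate-corrected score both differing from the plate sample mean at a set confidence after two filtering rounds, in either direction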;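 note: slope of fluorescence scaled to starting intensity during 10 to 20 s after thallium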
WT yeast gro inh = growth inhibition of WT yeast, mitochondrial fusion screen. mitochondrial fusion phenotypic screen, WT strain. inhibition, % at 10 µM. 190,000 compounds, 2.1% hits. AID 1362; in the data active = inhibition above about 58%; tested in S. cerevisiae
RBBP9 inh = blocks human serine hydrolase RBBP9; 220,000 compounds, 0.2% hits; inhibition, % at 7.94 µM; AID 1515; O75884; recombinant RBBP9, FP-Rh probe fluorescence polarization;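 active = inhibition above the campaign mean of all tested compounds plus 3 SD, cut at about 14% in these data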;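 note: plate controls were DMSO wells with RBBP9 for no effect and wells lacking RBBP9 protein for full effect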
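Measured by: FP readout at 525/598 nm; material: recombinant human RBBP9; also added: Serine-hydrolase probe FP-Rh, 375 nM pre-mixing; medium: Tris buffer pH 8.0, NaCl, Pluronic; replication: one well per compound; doses: one concentration, 7.94 µM nominal, 0.794% DMSO; timing: preincubation 30 min plus labeling 45 min at 25 °C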
ROMK mod = modulators of human ROMK potassium channel. B-score at 10 µM. P48048. Tet-inducible ROMK, thallium flux fluorescence; actives lie on both sides. AID 1918. 130,000 compounds, 2% hits;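 active = signal ratio slope over the read window, or its plate-corrected B-score, at least 3 SD from the plate mean, either direction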;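 note: B-score of the F/F0 ratio slope over 7 to 12 s after thallium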
14-3-3 Bad inh = disrupts binding of bovine 14-3-3 zeta to phospho-Bad peptide; P63103; TR-FRET 14-3-3zeta/Dy647-pBad peptide displacement, 1 h; inhibition, % at 21.7 µM; 220,000 compounds, 0.71% hits; AID 781;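 active = inhibition above about 70%, limit read from the data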;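 note: 0% = full 14-3-3 plus peptide FRET controls and 100% = background without 14-3-3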
p47phox inh = blocks human p47phox regulatory protein of NADPH oxidases; P14598; p47phox/p22phox peptide binding, fluorescence polarization, 2 h; inhibition, % at 24.7 µM; 220,000 compounds, 0.53% hits; AID 1274;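 active = inhibition above about 30%, limit read from the data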;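 note: 0% = p47phox with labelled peptide and 100% = labelled peptide alone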
Numbers without * were called inactive; x = no result shown; [ ] = another dose, or the depositor's remark. Rows were chosen to be rich in hits. Some 5.8% of all compounds tested hit in one or more screens of this group.

SMILES	KCC2 mod	WT yeast gro inh	RBBP9 inh	ROMK mod	14-3-3 Bad inh	p47phox inh
COc1ccc(-n2cnnc2SCC(=O)NC2CCCc3ccccc32)cc1 (centres undefined)	-0.81	-10	-3	x	11	-15
CCOc1ccccc1NC(=O)NC(=O)N(C)S(=O)(=O)c1ccc(C)cc1	-0.46	62*	-4	0.019	-8	-3
CCNC(=S)Nc1ccc(Cl)c(C(F)(F)F)c1	-0.62	23	-10	0.56	-16	-5
Cc1cccc(NC(=S)NCCC(c2ccccc2)c2ccccc2)c1	-0.36	69*	-24	x	-8	-9
Cc1occc1C(=O)Nc1nnc(-c2cccs2)s1	2	6	-4	-0.44	-5	-22
CCc1cc(C(=O)N2CCCC(CCC(=O)NCc3cccc(OC)c3)C2)no1 (centres undefined)	-1.5	-1	-2	0.88	-8	-5
CCOc1ccccc1OCCn1ncc2ccc(OC)c(OC)c2c1=O	0.48	-11	-5	x	2	-5
COc1cc(/C=C2\COC/C(=C\c3ccc(O)c(OC)c3)C2=O)ccc1O	-1.8	x	-2	x	-3	-26
O=C(CN(C1CCCCC1)C1CCCCC1)N1CCc2ccccc2C1	-0.056	53	-10	-1.8	88*	-4
O=c1[nH]nc(-c2ccccc2)c2ccccc12	0.16	x	1	x	-5	-10
Cc1cc(C)c(OCC(=O)NCC2CCCO2)c(C)c1 (centres undefined)	1.7	-21	-3	0.66	-2	-3
COc1ccc(/C=N/NC(N)=S)cc1OC(=O)c1cccc2ccccc12	x	61*	-28	x	-12	-16
OCCC1CN(Cc2cccc3c2OCO3)CCN1C1CCCC1 (centres undefined)	0.19	6	-1	0.27	-7	-6
O=c1c(C(c2ccccc2)c2c(O)sc3ccccc3c2=O)c(O)sc2ccccc12	21*	-12	-14	x	19	-86
Cc1ccccc1CSCCNC(=S)Nc1ccccc1	-1.5	71*	0	-0.42	-9	-5
FC(F)Sc1ccc(NC(=S)NCC2CCCCC2)cc1	-1.4	78*	-1	-1.8	-6	-3
COc1cccc(-c2csc(N3CCN(C(=O)Nc4ccc(Cl)cc4)CC3)n2)c1	-1.1	67*	-15	0.65	-4	-26
CCn1c(SCC(=O)N2CCCc3ccccc32)nc2cccnc21	0.21	-2	-3	3.1*	9	-3
CC1(C)COC(Cn2c3ccccc3c3ccccc32)O1 (centres undefined)	0.35	x	-9	x	3	-5
CCCSc1nc(C)c2cc(C)cc(C)c2n1	-1.1	54	-6	-0.039	-12	-4
C=CCCCCCCCCC(=O)Nc1ncccn1	1.1	x	-8	-0.16	3	-19
O=C(COc1ccc(Br)cc1)N/N=C1/SCC(=O)N1Cc1ccco1	-0.62	0	-5	-0.48	-4	1
COc1ccc(C(=O)N2CCCc3ccccc32)cc1	-1.9	-13	6	-1.2	88*	-11
NC(=O)NC(=O)CSc1nnc(-c2ccc(Cl)cc2)n1CC1CCCO1 (centres undefined)	x	-6	-4	-0.14	-4	6
O=C(Nc1ccc(Cl)cc1)N(CCCN1CCOCC1)Cc1cccs1	1	17	-4	x	-14	-3
SMILES	KCC2 mod	WT yeast gro inh	RBBP9 inh	ROMK mod	14-3-3 Bad inh	p47phox inh
Cc1ccc(-n2sc3ccccc3c2=O)cc1	1.1	96	37*	x	41	101*
O=C(NC(=S)N1CCCCCC1)c1ccc(Cl)cc1Cl	88*	46	6	7.1*	-4	x
Cc1c2c(nc3ccccc13)CCC(C(C)(C)C)C2 (centres undefined)	-1.9	68*	-12	-0.3	12	17
O=c1c2c3c(sc2nc(NCCO)n1CCc1ccccc1)CCCCC3	-1.5	70*	-2	x	-10	-33
COc1ccc2nc(-n3c(O)c(C4=c5ccccc5=NC4=O)[nH]c3=S)sc2c1	0.01	26	-1	x	96*[fluorescence artefact?]	26
CC(C)=CCc1c(O)c(CC=C(C)C)c2c(c1O)C(=O)CC(c1ccc(O)cc1)O2 (centres undefined)	-0.2	91*	-17	x	1	-24
Clc1cncc(Cl)c1NNc1c2ccccc2nc2ccccc12	0.46	83*	4	x	-4	-25
S=C(Nc1ccc(Br)cc1)NC1CCCC1	-0.27	44	-4	-0.52	-10	-28
Cc1ccccc1NC(=S)N(Cc1ccccn1)Cc1ccccc1Cl	-0.087	69*	-5	-1.3	-3	-2
Cc1cccc(Nc2nc(N)c([N+](=O)[O-])c(N3CCCC(C)C3)n2)c1 (centres undefined)	-0.66	93*	-10	x	5	1
CCn1c(C)c(CS(=O)(=O)c2ccccc2)[nH]c1=O	0.57	-15	0	-0.15	-8	2
Cn1c(=O)c2ncn(CC(=O)Nc3nc(-c4ccc(Cl)cc4)cs3)c2n(C)c1=O	-0.017	-2	-7	-0.0029	-1	-37
CC(=O)N/C(=C\c1ccccc1)C(=O)OCC(=O)N(C)C1CCCCC1	0.66	2	-11	x	15	3
COc1ccc(-c2noc(-c3ccccc3-c3ccccc3)n2)cc1OC	0.39	75*	-6	x	6	-9
CC(C)CNC(=O)Cn1c(=O)c2c(ncn2CC(C)C)n(Cc2ccccc2)c1=O	0.35	-4	-8	0.055	90*	-3
COc1cccc(NC(=O)C(c2ccccc2)N2CCCCC2)c1 (centres undefined)	0.099	3	-9	-1.1	-7	-8
S=C(NCCSCc1ccc(Cl)cc1Cl)Nc1ccccc1	-0.81	80*	-12	x	7	-8
O=C(Nc1cccc(Cl)c1)c1csc(-c2ccccc2)n1	x	61*	-7	x	3	-9
Cc1ncc([N+](=O)[O-])n1Cc1cccc(F)c1	x	3	-5	-0.47	2	-1
CCOC(=O)N1CCN(CC(O)COCCC23CC4CC(CC(C4)C2)C3)CC1 (centres undefined)	x	60*	-10	-0.9	43	-9
CC(=O)c1sc(Nc2nc3cc4c(cc3s2)OCO4)nc1C	0.11	3	-8	-0.068	88*	-1
CC(C)CNC(=S)N1CCN(C(c2ccccc2)c2ccccc2)CC1	-0.52	70*	-7	-0.44	-10	-5
CCN(CC)Cc1cc2[nH]c3c4ccc(Cl)cc4ncc3c2cc1OC	0.38	x	-3	x	9	-4
Cn1cnnc1Sc1ccc(C(=O)OCC(=O)Nc2ccccc2)cc1[N+](=O)[O-]	-0.06	7	-11	-0.26	-4	13

Source: PubChem BioAssay
